Where a SMILES comes first, the peptide text is derived from it. The star is where a group is joined. Argψ(CH2NH)TyrNH2 = N=C(N)NCCC[C@@H](CN[C@@H](Cc1ccc(O)cc1)C(N)=O)N*
What was measured:
[1] = Selectivity ratio of Y1/Y2/Y4/Y5; 1/3840/120/2450
[2] = target: T1, Neuropeptide Y receptor type 1 (Homo sapiens) (UniProt P25929); assay: Antagonist potency for the inhibition of Forskolin stimulated cAMP synthesis in cells expressing cloned Y1 receptors; type: functional
T1 sequence (whole entry): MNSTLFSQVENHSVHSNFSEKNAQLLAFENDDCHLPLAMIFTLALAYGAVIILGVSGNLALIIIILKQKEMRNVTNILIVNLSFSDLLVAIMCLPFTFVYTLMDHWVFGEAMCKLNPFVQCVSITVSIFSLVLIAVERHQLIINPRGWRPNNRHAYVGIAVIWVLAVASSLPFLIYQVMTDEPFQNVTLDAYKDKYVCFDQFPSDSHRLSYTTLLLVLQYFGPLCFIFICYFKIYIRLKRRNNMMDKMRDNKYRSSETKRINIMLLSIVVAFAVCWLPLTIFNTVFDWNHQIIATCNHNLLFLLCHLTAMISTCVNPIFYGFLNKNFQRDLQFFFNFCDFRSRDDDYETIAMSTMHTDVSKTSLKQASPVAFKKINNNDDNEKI

[3] = target: T2, Neuropeptide Y receptor type 2 (Homo sapiens, UniProt P49146); assay: Affinity for cloned Y2 receptor using [125I]PYY as radioligand
T2 sequence (P49146 whole entry): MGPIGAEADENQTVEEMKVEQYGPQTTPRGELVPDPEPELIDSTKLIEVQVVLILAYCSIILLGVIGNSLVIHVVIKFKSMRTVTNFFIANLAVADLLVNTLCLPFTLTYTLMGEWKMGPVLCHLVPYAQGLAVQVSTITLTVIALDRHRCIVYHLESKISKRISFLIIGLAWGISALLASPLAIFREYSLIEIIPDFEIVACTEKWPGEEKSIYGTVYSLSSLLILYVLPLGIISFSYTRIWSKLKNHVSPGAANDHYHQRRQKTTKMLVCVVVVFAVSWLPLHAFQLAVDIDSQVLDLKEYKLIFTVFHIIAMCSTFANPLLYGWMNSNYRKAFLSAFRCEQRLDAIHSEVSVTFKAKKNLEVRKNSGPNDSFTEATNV

[4] = target: T3, Neuropeptide Y receptor type 1 (Homo sapiens, UniProt P25929); assay: Affinity for cloned Y1 receptor using [125I]PYY as radioligand
T3 sequence (P25929 whole entry): T1 sequence (whole entry)

[5] = target: T4, Neuropeptide Y receptor type 4 (Homo sapiens, UniProt P50391); assay: (§1) Affinity for cloned Y4 receptor using [125I]PP as radioligand
T4 sequence (P50391 whole entry): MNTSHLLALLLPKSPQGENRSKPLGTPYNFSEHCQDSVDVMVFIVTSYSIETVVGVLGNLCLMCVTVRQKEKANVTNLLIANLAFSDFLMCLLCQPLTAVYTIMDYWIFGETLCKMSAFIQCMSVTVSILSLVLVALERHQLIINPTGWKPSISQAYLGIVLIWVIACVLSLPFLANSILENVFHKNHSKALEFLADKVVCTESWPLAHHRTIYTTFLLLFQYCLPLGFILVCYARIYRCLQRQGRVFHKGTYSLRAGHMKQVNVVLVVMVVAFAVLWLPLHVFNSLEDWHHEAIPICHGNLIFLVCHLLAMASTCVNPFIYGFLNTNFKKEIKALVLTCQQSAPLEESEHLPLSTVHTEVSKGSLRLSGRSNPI
Outline: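 Displacement binding with 125I-PP as tracer in cells expressing the Y4 receptor; PP served as the reference control.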

[6] = target: T5, Neuropeptide Y receptor type 5 (Homo sapiens, UniProt Q15761); assay: Affinity for cloned Y5 receptor using [125I]PYY as radioligand
T5 sequence (Q15761 whole entry): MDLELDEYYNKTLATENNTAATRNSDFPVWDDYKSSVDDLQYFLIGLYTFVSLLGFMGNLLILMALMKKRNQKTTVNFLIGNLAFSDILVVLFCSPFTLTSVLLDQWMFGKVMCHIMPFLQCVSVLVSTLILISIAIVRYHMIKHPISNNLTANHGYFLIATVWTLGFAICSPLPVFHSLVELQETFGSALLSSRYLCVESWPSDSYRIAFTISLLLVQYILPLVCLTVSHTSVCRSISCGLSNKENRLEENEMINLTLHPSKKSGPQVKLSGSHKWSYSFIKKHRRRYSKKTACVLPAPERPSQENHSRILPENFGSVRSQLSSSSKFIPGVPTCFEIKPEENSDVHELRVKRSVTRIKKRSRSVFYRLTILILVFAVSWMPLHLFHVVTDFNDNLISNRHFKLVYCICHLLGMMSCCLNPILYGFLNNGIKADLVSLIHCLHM

[7] = target: T4, Neuropeptide Y receptor type 4; assay: as §1; remark: listed apart in the source
[8] = target: T4, Neuropeptide Y receptor type 4; assay: Agonist potency for the inhibition of Forskolin stimulated cAMP synthesis in cells expressing cloned Y4 receptors; no effect means no agonist activity at <20 000 nM; type: functional
Outline: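 Inhibition of forskolin-driven cAMP synthesis in cells expressing the Y4 receptor, with PP run as the reference control.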

[9] = target: T5, Neuropeptide Y receptor type 5; assay: Agonist potency for the inhibition of Forskolin stimulated cAMP synthesis in cells expressing cloned Y5 receptors; no effect means no agonist activity at <20 000 nM; type: functional
[10] = target: T2, Neuropeptide Y receptor type 2; assay: Agonist potency for the inhibition of Forskolin stimulated cAMP synthesis in cells expressing cloned Y2 receptors; no effect means no agonist activity at <20 000 nM; type: functional
[11] = target: T1, Neuropeptide Y receptor type 1 (Homo sapiens); assay: Selectivity ratio of Y1/Y2/Y4/Y5; 1/2/1/200

Compound | Kb [2] | Ki [3] | Ki [4] | Ki [5] | Ki [6] | further results
CC[C@H](C)[C@H](N)C(=O)N[C@H]1CCC(=O)NC[C@@H](C(=O)N[C@@H](Cc2ccc(O)cc2)C(=O)N[C@@H](CCCN=C(N)N)C(=O)N[C@@H](CC(C)C)C(=O)N[C@@H](CCCN=C(N)N)C(=O)N[C@@H](Cc2ccc(O)cc2)C(=O)OC)NC(=O)[C@@H]2CCCN2C(=O)[C@H](NC(=O)[C@@H](N)[C@@H](C)CC)CCC(=O)NC[C@H](C(=O)N[C@@H](Cc2ccc(O)cc2)C(=O)N[C@@H](CCCN=C(N)N)C(=O)N[C@@H](CC(C)C)C(=O)N[C@@H](CCCN=C(N)N)C(=O)N[C@@H](Cc2ccc(O)cc2)C(=O)OC)NC(=O)[C@@H]2CCCN2C1=O | 0.00019 µM | – | – | – | – | Selectivity [1]: Y1/Y4/Y5/Y2
CC[C@H](C)[C@H](N)C(=O)N[C@H]1CCC(=O)NC[C@@H](C(=O)N[C@@H](Cc2ccc(O)cc2)C(=O)N[C@@H](CCCNC(=N)N)C(=O)N[C@@H](CC(C)C)C(=O)N[C@@H](CCCNC(=N)N)CN[C@@H](Cc2ccc(O)cc2)C(N)=O)NC(=O)[C@@H]2CCCN2C(=O)[C@@H](NC(=O)[C@@H](N)[C@@H](C)CC)CCC(=O)NC[C@@H](C(=O)N[C@@H](Cc2ccc(O)cc2)C(=O)N[C@@H](CCCNC(=N)N)C(=O)N[C@@H](CC(C)C)C(=O)N[C@@H](CCCNC(=N)N)CN[C@@H](Cc2ccc(O)cc2)C(N)=O)NC(=O)[C@@H]2CCCN2C1=O | – | 0.624 µM | 0.00046 µM | 0.0655 µM | 7.89 µM | –
CC[C@H](C)[C@H](N)C(=O)N[C@H]1CCC(=O)NC[C@@H](C(=O)N[C@@H](Cc2ccc(O)cc2)C(=O)N[C@@H](CCCN=C(N)N)C(=O)N[C@@H](CC(C)C)C(=O)N[C@@H](CCCN=C(N)N)CN[C@@H](Cc2ccc(O)cc2)C(N)=O)NC(=O)[C@@H]2CCCN2C(=O)[C@H](NC(=O)[C@@H](N)[C@@H](C)CC)CCC(=O)NC[C@H](C(=O)N[C@@H](Cc2ccc(O)cc2)C(=O)N[C@@H](CCCN=C(N)N)C(=O)N[C@@H](CC(C)C)C(=O)N[C@@H](CCCN=C(N)N)CN[C@@H](Cc2ccc(O)cc2)C(N)=O)NC(=O)[C@@H]2CCCN2C1=O | 0.00058 µM | – | – | – | – | –
CC[C@H](C)[C@H](N)C(=O)N[C@@H](CC(N)=O)C(=O)N1CCC[C@H]1C(=O)N[C@@H](CSSC[C@H](NC(=O)[C@@H]1CCCN1C(=O)[C@H](CC(N)=O)NC(=O)[C@@H](N)[C@@H](C)CC)C(=O)N[C@@H](Cc1ccc(O)cc1)C(=O)N[C@@H](CCCN=C(N)N)C(=O)N[C@@H](CC(C)C)C(=O)N[C@@H](CCCN=C(N)N)CN[C@@H](Cc1ccc(O)cc1)C(N)=O)C(=O)N[C@@H](Cc1ccc(O)cc1)C(=O)N[C@@H](CCCN=C(N)N)C(=O)N[C@@H](CC(C)C)C(=O)N[C@@H](CCCN=C(N)N)CN[C@@H](Cc1ccc(O)cc1)C(N)=O | – | – | – | – | – | EC50 [8]: Not Active; EC50 [9]: Not Active; EC50 [10]: Not Active
CC[C@H](C)[C@H](N)C(=O)N[C@@H](CC(N)=O)C(=O)N1CCC[C@H]1C(=O)N[C@@H](CSSC[C@@H](NC(=O)[C@@H]1CCCN1C(=O)[C@H](CC(N)=O)NC(=O)[C@@H](N)[C@@H](C)CC)C(=O)N[C@@H](Cc1ccc(O)cc1)C(=O)N[C@@H](CCCN=C(N)N)C(=O)N[C@@H](CC(C)C)C(=O)N[C@@H](CCCN=C(N)N)CN[C@@H](Cc1ccc(O)cc1)C(N)=O)C(=O)N[C@@H](Cc1ccc(O)cc1)C(=O)N[C@@H](CCCN=C(N)N)C(=O)N[C@@H](CC(C)C)C(=O)N[C@@H](CCCN=C(N)N)CN[C@@H](Cc1ccc(O)cc1)C(N)=O | 0.00079 µM | – | – | – | – | –
CC[C@H](C)[C@H](N)C(=O)N[C@@H](CC(N)=O)C(=O)N1CCC[C@H]1C(=O)N[C@@H](CSSC[C@H](NC(=O)[C@@H]1CCCN1C(=O)[C@H](CC(N)=O)NC(=O)[C@@H](N)[C@@H](C)CC)C(=O)N[C@@H](Cc1ccc(O)cc1)C(=O)N[C@@H](CCCNC(=N)N)C(=O)N[C@@H](CC(C)C)C(=O)N[C@@H](CCCNC(=N)N)CN[C@@H](Cc1ccc(O)cc1)C(N)=O)C(=O)N[C@@H](Cc1ccc(O)cc1)C(=O)N[C@@H](CCCNC(=N)N)C(=O)N[C@@H](CC(C)C)C(=O)N[C@@H](CCCNC(=N)N)CN[C@@H](Cc1ccc(O)cc1)C(N)=O | – | 0.822 µM | 0.0023 µM | 0.065 µM | 2.34 µM | –

Further lines, with some results ahead:

Kb [2] | Ki [3] | Ki [4] | Ki [5] | Ki [6] | Compound | further results
– | 1.42 µM | 0.0257 µM | – | 7.1 µM | CC[C@H](C)[C@H](N)C(=O)N[C@@H](CC(N)=O)C(=O)N1CCC[C@H]1C(=O)N[C@H](C(=O)N[C@@H](Cc1ccc(O)cc1)C(=O)N[C@@H](CCCNC(=N)N)C(=O)N[C@@H](CC(C)C)C(=O)N[C@@H](CCCNC(=N)N)C(=O)N[C@@H](Cc1ccc(O)cc1)C(=O)OC)[C@@H](C)CC (H-INPIYRLRY-OMe) | Ki [7]: 2.4 µM
– | 1.04 µM | 0.00027 µM | 0.0334 µM | 0.662 µM | CC[C@H](C)[C@H](N)C(=O)N[C@H]1CCC(=O)NC[C@@H](C(=O)N[C@@H](Cc2ccc(O)cc2)C(=O)N[C@@H](CCCN=C(N)N)C(=O)N[C@@H](CC(C)C)C(=O)N[C@@H](CCCN=C(N)N)C(=O)N[C@@H](Cc2ccc(O)cc2)C(=O)OC)NC(=O)[C@@H]2CCCN2C(=O)[C@@H](NC(=O)[C@@H](N)[C@@H](C)CC)CCC(=O)NC[C@@H](C(=O)N[C@@H](Cc2ccc(O)cc2)C(=O)N[C@@H](CCCN=C(N)N)C(=O)N[C@@H](CC(C)C)C(=O)N[C@@H](CCCN=C(N)N)C(=O)N[C@@H](Cc2ccc(O)cc2)C(=O)OC)NC(=O)[C@@H]2CCCN2C1=O | EC50 [8]: Not Active; EC50 [9]: Not Active; EC50 [10]: Not Active
– | 1.65 µM | 0.0348 µM | – | 5.08 µM | CC[C@H](C)[C@H](N)C(=O)N[C@@H](CC(N)=O)C(=O)N1CCC[C@H]1C(=O)N[C@H](C(=O)N[C@@H](Cc1ccc(O)cc1)C(=O)N[C@@H](CCCNC(=N)N)C(=O)N[C@@H](CC(C)C)C(=O)N[C@@H](CCCNC(=N)N)CN[C@@H](Cc1ccc(O)cc1)C(N)=O)[C@@H](C)CC (H-INPIYRL-{Argψ(CH2NH)TyrNH2}) | Ki [7]: 3.74 µM
– | 1.12 µM | 0.0048 µM | 0.099 µM | 0.464 µM | CC[C@H](C)[C@H](N)C(=O)N[C@@H](CC(N)=O)C(=O)N1CCC[C@H]1C(=O)N[C@@H](CSSC[C@H](NC(=O)[C@@H]1CCCN1C(=O)[C@H](CC(N)=O)NC(=O)[C@@H](N)[C@@H](C)CC)C(=O)N[C@@H](Cc1ccc(O)cc1)C(=O)N[C@@H](CCCN=C(N)N)C(=O)N[C@@H](CC(C)C)C(=O)N[C@@H](CCCN=C(N)N)C(=O)N[C@@H](Cc1ccc(O)cc1)C(=O)OC)C(=O)N[C@@H](Cc1ccc(O)cc1)C(=O)N[C@@H](CCCN=C(N)N)C(=O)N[C@@H](CC(C)C)C(=O)N[C@@H](CCCN=C(N)N)C(=O)N[C@@H](Cc1ccc(O)cc1)C(=O)OC | EC50 [8]: Not Active; EC50 [9]: Not Active; EC50 [10]: Not Active
0.0023 µM | – | – | – | – | CC[C@H](C)[C@H](N)C(=O)N[C@@H](CC(N)=O)C(=O)N1CCC[C@H]1C(=O)N[C@@H](CSSC[C@@H](NC(=O)[C@@H]1CCCN1C(=O)[C@H](CC(N)=O)NC(=O)[C@@H](N)[C@@H](C)CC)C(=O)N[C@@H](Cc1ccc(O)cc1)C(=O)N[C@@H](CCCN=C(N)N)C(=O)N[C@@H](CC(C)C)C(=O)N[C@@H](CCCN=C(N)N)C(=O)N[C@@H](Cc1ccc(O)cc1)C(=O)OC)C(=O)N[C@@H](Cc1ccc(O)cc1)C(=O)N[C@@H](CCCN=C(N)N)C(=O)N[C@@H](CC(C)C)C(=O)N[C@@H](CCCN=C(N)N)C(=O)N[C@@H](Cc1ccc(O)cc1)C(=O)OC | –
– | 0.0113 µM | 0.005 µM | – | > 1 µM | H-INPIYRLRY-NH2 | Selectivity [11]: Y1/Y4/Y2/Y5; Ki [7]: 0.0058 µM

— ChEMBL document CHEMBL1134468 (J Med Chem, 2001)
